Experimental findings from ChEMBL document CHEMBL1926517, “C-terminal tetrapeptides inhibit Aβ42-induced neurotoxicity primarily through specific interaction at the N-terminus of Aβ42” (J Med Chem, 2011) are described below.

pIC50: −log10 of the molar value. Activity calls are given as the source filed them. No cut-off for these calls is given here. Residues, ends and D or L forms follow the SMILES beside them.

The test system of data set [1] is PC-12. Put plainly: Neuroprotective activity in rat PC12 cells assessed as inhibition of amyloid-beta (1 to 42)-induced cell death after 24 hrs by MTT assay. The following applies: for pIC50: PC-12, 24 h. The data set is classed as functional, cell-based. The essentials:
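NGF-differentiated PC-12 cells (100 ng/mL, 48 h) were given 10 μM Aβ42 plus peptide at 1:1, 1:2, 1:5 and 1:10 ratios for 24 h, and read by MTT. Viability was scaled to 1 μM staurosporine full kill (100% loss), with NaOH-matched vehicle and medium as negative controls. IC50 from dose–response, ≥3 independent experiments × 6 replicates, mean ± SEM.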
In general terms: Tetrazolium assays rely on reduction of a dye to a coloured formazan, in cell work by metabolically active cells.

For data set [2], the system named is PC-12. Put plainly: Neuroprotective activity in rat PC12 cells assessed as inhibition of amyloid-beta (1 to 42)-induced cell death after 24 hrs by LDH release assay. The class given is functional, cell-based. The following applies: PC-12, 24 h. A digest of the protocol: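 PC-12 cells were differentiated with NGF (100 ng/mL, 48 h), then exposed to Aβ42 alone or Aβ42:peptide mixtures at 1:1, 1:2, 1:5 and 1:10 ratios. Cell death was measured by LDH release (membrane integrity kit). IC50 was taken from the dose–response, ≥3 independent experiments with 6 replicates each, mean ± SEM.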
A general note: LDH leaks from cells whose membrane has failed.

Data set [3] can be described thus: Binding affinity to amyloid beta (1 to 42) Try residue at position 42 assessed as change in fluorescence intensity. A digest of the protocol:
(§1)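 Aβ42 or Y-substituted analogue (5 μM final) mixed with tetrapeptide (50 μM final), HFIP-pretreated, dissolved in 60 mM NaOH (10% of volume) then diluted in 10 mM sodium phosphate pH 7.4. Spun 5,000 g 1 min, concentration confirmed post facto by AAA. Excitation 280 nm, emission 290–400 nm, 22°C, ≥10 scans of ~1 min right after preparation. Buffer subtracted, area under curve normalized to peptide alone. Four independent experiments, mean ± SEM.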

Data set [4] in a line: Binding affinity to amyloid beta (1 to 42) assessed as change in fluorescence intensity using C-terminus acetylated compound. The essentials: (§2)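 HFIP-pretreated Aβ42 or its Y-substituted analogue (5 μM nominal) was mixed with tetrapeptide (50 μM nominal), taken up in 60 mM NaOH (10% of volume), then diluted with 10 mM sodium phosphate pH 7.4 and spun briefly. Exact concentrations were set afterwards by AAA. Read-out: excitation 280 nm, emission 290–400 nm at 22°C, ≥10 immediate scans. Buffer-subtracted area per micromole was normalized to the analogue alone. Four independent experiments.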

The test system of data set [5] is PC-12. Briefly: Neuroprotective activity in rat PC12 cells assessed as inhibition of staurosporine-induced cell death after 24 hrs by MTT assay. The data set is classed as functional, cell-based. The essentials: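 Differentiated PC-12 cells (NGF 100 ng/mL, 48 h) exposed to 0.2 μM staurosporine, with or without varying tetrapeptide concentrations, for 24 h. Viability was read by MTT. Mean ± SEM, ≥3 independent experiments with 5 replicates per point.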

Data set [6] can be described thus: Binding affinity to amyloid beta (1 to 42) Try residue at position 1 assessed as change in fluorescence intensity using C-terminus acetylated compound. A digest of the protocol: as §2
The test system of data set [7] is PC-12. Put plainly: Neuroprotective activity in rat PC12 cells assessed as inhibition of staurosporine-induced cell death after 24 hrs by MTT assay.
Data set [8] is described as follows: Binding affinity to amyloid beta (1 to 42) Try residue at position 20 assessed as change in fluorescence intensity. A digest of the protocol:
as §1

Data set [9] concerns PC-12. Briefly: Neuroprotective activity in rat PC12 cells assessed as inhibition of alpha-synuclein-induced cell death after 24 hrs by MTT assay. The class given is functional, cell-based. A digest of the protocol:
(§3)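 NGF-differentiated PC-12 cells (100 ng/mL, 48 h) treated 24 h with α-synuclein (15 μM) or alamethicin (4 μM), alone or with a range of tetrapeptide concentrations. MTT read-out. Mean ± SEM of ≥3 independent experiments, 5 replicates per point.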

A short description of data set [10]: Binding affinity to wild type amyloid beta (1 to 42) assessed as change in fluorescence intensity. The essentials: as §1
The nature of data set [11]: Binding affinity to amyloid beta (1 to 42) Try residue at position 1 assessed as change in fluorescence intensity using N-terminus amidated compound. The essentials: as §2
Data set [12] can be described thus: Binding affinity to amyloid beta (1 to 42) Try residue at position 30 assessed as change in fluorescence intensity. A digest of the protocol: as §1
Data set [13] is described as follows: Binding affinity to amyloid beta (1 to 42) Try residue at position 30 assessed as change in fluorescence intensity using N-terminus amidated compound. The essentials: as §2
Data set [14] relates to PC-12. Briefly: Neuroprotective activity in rat PC12 cells assessed as inhibition of alamethicin-induced cell death after 24 hrs by MTT assay. The class given is functional, cell-based. A digest of the protocol:
as §3

The nature of data set [15]: Binding affinity to amyloid beta (1 to 42) Try residue at position 1 assessed as change in fluorescence intensity. The essentials: as §2
Data set [16] can be described thus: Cytotoxicity against rat PC12 cells assessed as cell viability at 1 uM after 24 hrs by MTT assay. The data set is classed as cell-based, PC-12. The following applies: read-out: Activity.

Consider `CC[C@H](C)[C@H](NC(=O)[C@H](C)N)C(=O)N[C@H](C(=O)N[C@H](C(=O)O)C(C)C)C(C)C` (H-AIVV-OH), for which the Activity result with PC-12 [1] is “Dose-dependent effect”.
Turning to `CC[C@H](C)[C@H](NC(=O)[C@@H](NC(=O)[C@H](C)N)C(C)C)C(=O)N[C@@H](C)C(=O)O` (H-AVIA-OH), the pIC50 (in general, the negative decadic logarithm of the IC50, by convention in mol/L) in the data set on PC-12 [2] is 4.66; in the data set on PC-12 [1], 4.28. Moreover, the Activity result with PC-12 [1] was “Dose-dependent effect”.
On to `CC[C@H](C)[C@H](NC(=O)[C@H](C)NC(=O)[C@@H](N)C(C)C)C(=O)N[C@@H](C)C(=O)O` (H-VAIA-OH), for which the negative-log IC50 (pIC50) in the data set with PC-12 [2] was 4.85. Also, in the data set on PC-12 [1], the Activity entry is “Dose-dependent effect” and the negative-log IC50 (pIC50) was 4.82.
As to `CC[C@H](C)[C@H](NC(=O)[C@@H](NC(=O)[C@@H](N)C(C)C)C(C)C)C(=O)N[C@@H](C)C(=O)O`, the outcome (in data set [3]; with PC-12 [5]; with PC-12 [7]; in [8]; with PC-12 [9]; in [10]) was inactive. Also, the outcome (in data set [12]; in the data set with PC-12 [14]) was inactive. Besides, the Flu intensity in data set [4] came out at 19%; in data set [6], 48%; in [11], 62%; in data set [13] it was 24%; in data set [15], 117%. Besides, in the data set on PC-12 [1], the Activity entry is “Dose-dependent effect”. In addition, the pIC50 in the data set with PC-12 [1] is 4.68.
In the case of `CC[C@H](C)[C@H](NC(=O)[C@H](C)N)C(=O)N[C@H](C(=O)N[C@H](C(N)=O)C(C)C)C(C)C` (H-AIVV-NH2), in the data set with PC-12 [1], the Activity result is “Dose-dependent effect”.
For `CN[C@@H]1C[C@H]2O[C@@](C)([C@@H]1OC)n1c3ccccc3c3c4c(c5c6ccccc6n2c5c31)C(=O)NC4` [STAUROSPORINE], in data set [16], the viability at 24 h, 1 µM is 100%.
In the case of `CC[C@H](C)[C@H](NC(=O)[C@@H](NC(=O)[C@@H](N)C(C)C)C(C)C)C(=O)N[C@@H](C)C(N)=O` (H-VVIA-NH2), the negative logarithm of the IC50 (pIC50) in the data set with PC-12 [2] is 4.52. For the same compound, in the data set with PC-12 [1], the Activity result was “Dose-dependent effect” and the negative-log IC50 (pIC50) is 4.55.
